Experimental findings from ChEMBL document CHEMBL4513216, “Probing the Open Global Health Chemical Diversity Library for Multistage-Active Starting Points for Next-Generation Antimalarials” (ACS Infect Dis, 2020) are described below.

This data set can be described thus: Toxicity liver stage against HepG2, at 10uM. In kind it is cell-based. The arrangement: test concentration 10 uM, cell line HepG2-A16-CD81EGFP. Particulars: human, HepG2-A16-CD81EGFP cells; read-out: INHIBITION
In outline:
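Uninfected HepG2-A16-CD81EGFP cells, 3 × 10^3 per well, 1536-well, plated on prespotted compound at 10 μM final, parasite-free screening media added to match infected plates; puromycin 10 μM positive, DMSO 0.5% negative; run in parallel with 48 h PbLuc assay at 37 °C, 5% CO2; viability by CellTiter-Glo luminescence, normalized to controls.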
On to `CCN1CCC2(CC1)CN(CCO)c1ccccc12`, for which the cytotoxicity at 10 µM is -0.173%.

For the compound `O=C1CC(c2ccsc2)c2sc(C(=O)O)c(-c3ccc(F)cc3)c2N1` (centres undefined), the cytotoxicity at 10 µM was 4.4%.

On to `Cc1nc(NC2CC(C)(C)NC(C)(C)C2)c2c(n1)c(C)nn2C`, for which the cytotoxicity at 10 µM is -11.5%.

As for `Cc1ccnn1C(C)C(=O)Nc1cc(-c2ccncc2)[nH]n1` (centres undefined), the cytotoxicity at 10 µM was -10.7%.

Regarding `CNc1ccc(C2CN(c3nc(C)cc(C)n3)CCO2)nc1` (centres undefined), the cytotoxicity at 10 µM was 0.575%.

Take `COc1ccnc(N(C)Cc2c(C)noc2C)n1`: the cytotoxicity at 10 µM is -3.84%.

As to `CCNc1nnc(SCc2nnc(C(C)(C)C)o2)s1`, the cytotoxicity at 10 µM was -1.79%.

`CCN1CCN(C(=O)c2cc(F)cc3nc(C)c(C)nc23)CC1`: the cytotoxicity at 10 µM is -2.25%.

Take `N#Cc1cccnc1N1CCC(OCCc2ccccc2)CC1`: the cytotoxicity at 10 µM was -11%.

With `Cc1cc(N2CCOCC2)ccc1NC(C)c1nc(C(C)C)no1` (centres undefined), the cytotoxicity at 10 µM is -12.3%.

With `O=C(c1ncoc1C1CCCO1)N1CCC2(CCCCC2)CC1` (centres undefined), the cytotoxicity at 10 µM is -7%.

Turning to `CNC(=O)c1ccc(=O)n(Cc2csc(C(C)(C)C)n2)c1`, the cytotoxicity at 10 µM came out at 6.8%.

For `Cc1cc(C(=O)N2CCC(NC(=O)c3cccnc3)CC2)c(C)o1`, the cytotoxicity at 10 µM was -2.44%.

For `COC(=O)c1ccccc1NS(=O)(=O)c1c(C)nn(C)c1C`, the cytotoxicity at 10 µM was -4.12%.

As to `CC(C)Cc1nc(COc2ccc(N(C)C(N)=O)cc2)no1`, the cytotoxicity at 10 µM turned out to be 30.5%.

Turning to `CC(C)c1nnc(CN(C)C(c2ccc(F)cc2)c2cccnc2)o1` (centres undefined), the cytotoxicity at 10 µM is 4.11%.

Turning to `O=C(O)c1cc(-c2cncnc2)cc(S(=O)(=O)N2CCCCCC2)c1`, the cytotoxicity at 10 µM was 5.38%.

On to `O=C(NCCN1CCCCC1CO)c1cc(-c2ccccc2)on1` (centres undefined), for which the cytotoxicity at 10 µM was -5.53%.

For the compound `CCn1c(CN(C)C)nnc1C1CCN(Cc2ccc(Cl)cc2F)CC1`, the cytotoxicity at 10 µM is -2.53%.

As to `COc1ccnc(N2CCC3(CC2)[C@H](O)C[C@@H]3OCCN(C)C)n1`, the cytotoxicity at 10 µM came to 1.03%.

With `Cc1c(NC(=O)N(C)CCCc2cnn(C)c2)cnn1C`, the cytotoxicity at 10 µM is -1.23%.

For `CCC[C@H]1CN(C(=O)CCn2ccccc2=O)C[C@@H]1NS(C)(=O)=O`, the cytotoxicity at 10 µM came to 5.35%.

On to `CC(C)S(=O)(=O)N1CCCC(c2cccc(C(=O)O)c2)C1` (centres undefined), for which the cytotoxicity at 10 µM is -2.18%.

`Cc1nc(-c2c(-c3ccccc3)ncn2[C@H]2C[C@@H](C(=O)O)N(C)C2)co1`: the cytotoxicity at 10 µM stood at 0.024%.

For the compound `CN(Cc1cnc(N)nc1)CC1CCCN(CCc2ccc(Cl)cc2)C1` (centres undefined), the cytotoxicity at 10 µM is -0.849%.

With `CN(CCCc1cnn(C)c1)C(=O)C1CCC(=O)N(C2CCCC2)C1` (centres undefined), the cytotoxicity at 10 µM was found to be 5.89%.

In the case of `Cc1cc(C)c2nc(CN[C@H]3CCCNC3)cc(O)c2c1`, the cytotoxicity at 10 µM amounted to 4.09%.

Regarding `CCS(=O)(=O)N1CCN(c2cc(-n3cnc(C)c3C)nc(C)n2)CC1`, the cytotoxicity at 10 µM was 0.599%.

`c1cncc(-c2noc(CNCC3CCCN3c3cccnn3)n2)c1` (centres undefined): the cytotoxicity at 10 µM is -4.6%.

For `COCc1ccc(C(=O)N2CCN(CC(C)O)CC2)cc1` (centres undefined), the cytotoxicity at 10 µM came out at 0.0264%.

Turning to `O=S(=O)(CCN1CCCCC1Cn1cncn1)c1ccccc1` (centres undefined), the cytotoxicity at 10 µM turned out to be 10.4%.

With `CCc1n[nH]c(C2CN(C(=O)c3cnn(CC)c3)CCO2)n1` (centres undefined), the cytotoxicity at 10 µM is -2.87%.

Take `Cc1nc(CN(C)C2CCN(CCc3ccc4c(c3)CCO4)C2)no1` (centres undefined): the cytotoxicity at 10 µM was -12%.

For the compound `Cc1cc(C)n(C2CCCN(C(=O)c3c(C)noc3C)C2)n1` (centres undefined), the cytotoxicity at 10 µM was -6.41%.

Regarding `CN(Cc1coc(-c2ccccc2)n1)CC1CCCN1c1cccnn1` (centres undefined), the cytotoxicity at 10 µM is -10.4%.

Turning to `CCc1nc(CN2CCCN(C(=O)c3occc3C)CC2)cs1`, the cytotoxicity at 10 µM was -21.9%.

With `O=C(NCCn1nc2ccccn2c1=O)c1cc(-c2ccccc2)[nH]n1`, the cytotoxicity at 10 µM was -28.5%.

`Cc1ccc(CN2CC[C@@H](NS(C)(=O)=O)[C@@H]2Cc2ccncc2)o1`: the cytotoxicity at 10 µM is -3.18%.

Consider `Nc1ncc(-c2csc(NC(=O)C[C@H]3COCCN3)n2)cn1`, for which the cytotoxicity at 10 µM is -2.83%.
